This data set in a line: Toxicity liver stage against HepG2, at 10uM. The format is cell-based. The arrangement: test concentration 10 uM, cell line HepG2-A16-CD81EGFP. To be noted: human, HepG2-A16-CD81EGFP cells; read-out: INHIBITION
An outline of the steps:
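Uninfected HepG2-A16-CD81EGFP cells, 3 × 10^3 per well, 1536-well, plated on prespotted compound at 10 μM final, parasite-free screening media added to match infected plates; puromycin 10 μM positive, DMSO 0.5% negative; run in parallel with 48 h PbLuc assay at 37 °C, 5% CO2; viability by CellTiter-Glo luminescence, normalized to controls.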
Turning to `CCN1C[C@@H]2[C@@H](OC)CCN(S(=O)(=O)c3cccnc3)[C@@H]2C1`, the cytotoxicity at 10 µM was -77%.

Consider `Cc1cc(CNc2ccnn2CC(C)C)ccc1-n1cncn1`, for which the cytotoxicity at 10 µM was 24%.

With `O=c1n(CCSCc2ccccc2F)nc2ccccn12`, the cytotoxicity at 10 µM stood at 0.168%.

Take `NS(=O)(=O)c1cccc(CNc2nccc(C(F)(F)F)n2)c1`: the cytotoxicity at 10 µM was -11.1%.

With `Cc1ccccc1-c1noc(-c2ccc(NCC3COCCO3)nc2)n1` (configuration not stated), the cytotoxicity at 10 µM is 3.41%.

As to `Cc1cc(CN2CCCC2c2c(C)nn(C)c2Cl)no1` (configuration not stated), the cytotoxicity at 10 µM is -6.98%.

Regarding `CN(Cc1ccccn1)C1COC2(CCN(Cc3nccs3)CC2)C1` (configuration not stated), the cytotoxicity at 10 µM was -16.2%.

In the case of `O=C(c1cc(CC2(NC3CCCCC3)COC2)no1)N1CCCCC1`, the cytotoxicity at 10 µM stood at 7.65%.

Turning to `CC(=O)N1CCC(Cc2cccc(-c3ccnn3C)n2)CC1`, the cytotoxicity at 10 µM was found to be 6.3%.

As for `Cc1cc(C(=O)N2Cc3ccccc3OC3(CCOCC3)C2)nc(N)n1`, the cytotoxicity at 10 µM is -0.928%.

`COc1ccc2c(c1)CCN(Cc1cscn1)CC2`: the cytotoxicity at 10 µM was 0.0869%.

`CN(C)CC1CN(Cc2nnc(C(C)(C)C)o2)CCO1` (configuration not stated): the cytotoxicity at 10 µM was -4.17%.

On to `Cc1nc(CN2CCCC(NCc3c(C)nc4sccn34)C2)no1` (configuration not stated), for which the cytotoxicity at 10 µM was determined as 6.21%.

For `O=C(Cc1ccccn1)N1C[C@@H](Oc2cccnc2)[C@H]2OCCC[C@H]21`, the cytotoxicity at 10 µM came out at 7.8%.

As to `CCOCC1CN(C(=O)c2ccoc2)Cc2nn(C)cc21` (configuration not stated), the cytotoxicity at 10 µM was determined as 0.254%.

Consider `CCCC(Nc1c(C#N)c(=O)n(C)c(=O)n1C)c1ccc(F)cc1F` (configuration not stated), for which the cytotoxicity at 10 µM was -13.2%.

Consider `COc1ccc2cc(C(=O)N3CCCCC3Cn3cccn3)[nH]c2c1` (configuration not stated), for which the cytotoxicity at 10 µM was -9.32%.

`O=C(NC1CC1)N1CCOCC2(C1)CN(c1ccccc1)C(=O)CO2` (configuration not stated): the cytotoxicity at 10 µM is -1.37%.

As for `Cc1nc(C)n(CC2CCCCN2Cc2cnc(C)s2)n1` (configuration not stated), the cytotoxicity at 10 µM was -2.66%.

On to `CN(CC1Cc2ccccc2CN1C)C(=O)Cc1cccs1` (configuration not stated), for which the cytotoxicity at 10 µM was -0.661%.

On to `NC(=O)c1nc(-c2cccc(Cl)c2)oc1N`, for which the cytotoxicity at 10 µM is 2.69%.

For the molecule `CCOCC1CN(Cc2cnn(C)c2)Cc2c1cnn2CC` (configuration not stated), the cytotoxicity at 10 µM was -83.4%.

On to `Cc1ccc(C(=O)N2CCO[C@H]3[C@H](OCC4CCOCC4)CC[C@@H]32)o1`, for which the cytotoxicity at 10 µM came out at 4.28%.

Turning to `Cc1oc(-c2nc(C#N)c(NC3CC3)o2)cc1S(=O)(=O)N1CCCC1`, the cytotoxicity at 10 µM was -9.95%.

Turning to `C=C(C)CN1CCC(NC(=O)Nc2ccc(F)c(C(N)=O)c2)CC1`, the cytotoxicity at 10 µM was -6.08%.

As for `CCN1CCN(C(=O)C(C)N2CCc3cncnc3C2)CC1` (configuration not stated), the cytotoxicity at 10 µM is -10.9%.

Regarding `c1ccc(CO[C@@H]2CN(Cc3nccs3)[C@@H]3COC[C@@H]32)nc1`, the cytotoxicity at 10 µM is -104%.

With `Cc1cn(-c2ccccc2)nc1NS(=O)(=O)c1cccc(C(=O)O)c1`, the cytotoxicity at 10 µM was -10.3%.

Consider `CCOc1ncccc1C(=O)N1CCCC1Cn1nc(C)cc1C` (configuration not stated), for which the cytotoxicity at 10 µM was -4.45%.

As to `NC(=O)CCNC(=O)NCC1(c2ccccc2Cl)CCC1`, the cytotoxicity at 10 µM was -53.1%.

Turning to `O=C(N1CCCC1)N1CCc2onc(COc3cccnc3)c2C1`, the cytotoxicity at 10 µM is -75.6%.

`CN(CCC(C)(C)O)C(=O)C1CCC(=O)N(Cc2ccc(Cl)cc2)C1` (configuration not stated): the cytotoxicity at 10 µM amounted to 7.67%.

`CCN1CCC2(CC1)C(=O)Nc1ccc(C(=O)NC)cc12`: the cytotoxicity at 10 µM was -0.697%.

Take `CCOC(=O)C1CCCN(c2nccc(-n3nc(C)cc3C)n2)C1` (configuration not stated): the cytotoxicity at 10 µM was -11%.

Turning to `Cc1ccc(-c2cc(C(=O)N(C)Cc3noc4c3CCCC4)[nH]n2)s1`, the cytotoxicity at 10 µM was -1.03%.

On to `c1ccc(CN(Cc2cccc3cnccc23)CC2CCCO2)nc1` (configuration not stated), for which the cytotoxicity at 10 µM is -5.68%.

`CCOC(=O)c1sc(NC(=O)CN(C)S(C)(=O)=O)c(C#N)c1C`: the cytotoxicity at 10 µM worked out at 16.6%.

In the case of `C=C(C)Cn1cc(C(N)=O)nc1C1CC1`, the cytotoxicity at 10 µM came to 14.5%.

As for `CC(=O)c1ccc(NC(=O)NC(C)c2ccc3c(c2)CC(=O)N3)cc1` (configuration not stated), the cytotoxicity at 10 µM is -8.03%.

For the molecule `COC(=O)NCc1ccc(NC(=O)CC2=CCCCC2)cc1`, the cytotoxicity at 10 µM is 2.97%.

`CCCc1cncnc1N1CCC(NCc2ccncc2)CC1`: the cytotoxicity at 10 µM is 6.31%.

Regarding `O=C(Cc1cccnc1)NC1CCCN(CCCc2ccccc2)C1` (configuration not stated), the cytotoxicity at 10 µM worked out at 11.5%.

Consider `Cc1ccn(-c2ccnc(N3CCC(N4CCCCC4)CC3)n2)n1`, for which the cytotoxicity at 10 µM was found to be 4.54%.

In the case of `CN(c1ncccc1CNCc1ncc[nH]1)C1CCCCC1`, the cytotoxicity at 10 µM was -7.28%.

With `CCC1CCCCN1CCc1ccncc1` (configuration not stated), the cytotoxicity at 10 µM amounted to 2.4%.

Regarding `COc1cccc(-c2cc(C3=NC(=CN4CCN(C)CC4)NO3)[nH]n2)c1`, the cytotoxicity at 10 µM is -7.54%.

Take `Cc1ccc(S(=O)(=O)N(C)Cc2cnccn2)cc1N(C)C`: the cytotoxicity at 10 µM is 12%.

On to `Cc1nn(CCO)c(C)c1CNC1CCc2c(F)cccc21` (configuration not stated), for which the cytotoxicity at 10 µM is 4.59%.

On to `N#Cc1ccc(C(=O)N2CC[C@H]3[C@@H]2CCC(=O)N3c2ccccc2)cc1`, for which the cytotoxicity at 10 µM turned out to be 3.99%.

`Nc1no[n+]([O-])c1C(=O)NCc1ccco1`: the cytotoxicity at 10 µM was determined as 2.94%.

Turning to `Cc1cc(F)ccc1OC1(C(=O)O)CCN(Cc2c[nH]cn2)CC1`, the cytotoxicity at 10 µM worked out at 1.18%.

Regarding `N#Cc1ccc(CN2CCN(C(=O)c3cc(C4CC4)[nH]n3)CC2)cc1`, the cytotoxicity at 10 µM turned out to be 18.9%.

On to `O=C(NCCCOCc1ccco1)c1cccnc1N1CCOCC1`, for which the cytotoxicity at 10 µM was -8.5%.

As to `CN(c1ccncn1)C1CC2(CCN(C(=O)c3cccn3C)C2)C1` (configuration not stated), the cytotoxicity at 10 µM is -8.05%.

Turning to `CCc1nc(C)c(CC(=O)N2CCC3(CC2)OCCCC3OC)c(=O)[nH]1` (configuration not stated), the cytotoxicity at 10 µM is -0.506%.

Take `CCc1nc(C2CCCN(C(=O)c3cccc(C(N)=O)c3)C2)no1` (configuration not stated): the cytotoxicity at 10 µM is -22.2%.

Turning to `Cc1cnc2n(c1=O)CC(C(=O)NC1CC1)CS2` (configuration not stated), the cytotoxicity at 10 µM was -18.3%.

`CCn1nnc2c1C(COCCN(C)C)CN(S(C)(=O)=O)C2` (configuration not stated): the cytotoxicity at 10 µM is -2.69%.

For `CCC1=NN2C(=N)C(=Cc3cccn3-c3ccc(Cl)cc3)C(=O)N=C2S1`, the cytotoxicity at 10 µM is 7.92%.

On to `CNC(=O)c1ccccc1-c1ccc(S(C)(=O)=O)cc1`, for which the cytotoxicity at 10 µM was -2.07%.

As for `CCN(CC)C(=O)c1cnc(Sc2nccn2C)c(Cl)c1`, the cytotoxicity at 10 µM is -61.1%.

For `CC[C@H]1CN(C(=O)c2cccnc2)CC[C@H]1CC(=O)NCCOC`, the cytotoxicity at 10 µM was determined as 5.26%.

With `CCN(CC(C)C#N)C(=O)CNc1cc(Cl)ccc1C(N)=O` (configuration not stated), the cytotoxicity at 10 µM turned out to be 17.6%.

As for `Cc1noc(C)c1CN(C)Cc1csc(-c2ccccc2F)n1`, the cytotoxicity at 10 µM amounted to 37.2%.

Turning to `COC1CCCN(c2nc(C)nc3c2CCN(Cc2ccco2)CC3)C1` (configuration not stated), the cytotoxicity at 10 µM amounted to 2.02%.

With `CNc1cc(N2CCCC2CNCc2cccc(C#N)c2)ncn1` (configuration not stated), the cytotoxicity at 10 µM was -10.7%.

Take `COc1nn(C)c2c1CCCN(C(=O)c1ccsc1)C2`: the cytotoxicity at 10 µM was -0.414%.

As for `CCCc1n[nH]c(C2CN(Cc3ncc[nH]3)CCO2)n1` (configuration not stated), the cytotoxicity at 10 µM amounted to 4.69%.

Consider `Cn1cnc2c1C(COCC1CC1)CN(Cc1ccc3c(c1)OCO3)C2` (configuration not stated), for which the cytotoxicity at 10 µM is -12%.

Consider `O=C(CCCn1cccn1)N1CCCC(n2cncn2)C1` (configuration not stated), for which the cytotoxicity at 10 µM worked out at 6.61%.

As to `CN(CC(N)=O)Cc1ccc(F)cc1Cl`, the cytotoxicity at 10 µM was -3.53%.

In the case of `O=C(CCc1ccco1)N1CCCC(n2cccn2)C1` (configuration not stated), the cytotoxicity at 10 µM was -8.8%.

Take `O=C(COc1coc(CN2CCOCC2)cc1=O)c1ccc(Cl)cc1`: the cytotoxicity at 10 µM is -10.6%.

Take `COc1ccnc(N2CCC3(CCCN(CC4CC4)C3=O)C2)n1` (configuration not stated): the cytotoxicity at 10 µM came out at 1.13%.

For the molecule `COCCN(C)C(=O)Cn1cccc(OC)c1=O`, the cytotoxicity at 10 µM is -14.8%.

For the molecule `Cc1ccc(-c2cc(C3=NC(=CN4CCN(C)CC4)NO3)[nH]n2)s1`, the cytotoxicity at 10 µM was -9.45%.

For the molecule `O=C(Cn1cnnn1)Nc1ccc(F)cc1OCC1CC1`, the cytotoxicity at 10 µM is 5.38%.

Take `Cc1ccoc1CNCc1nnc2n1CC(C(F)(F)F)CC2` (configuration not stated): the cytotoxicity at 10 µM turned out to be 14.3%.

For the molecule `CN(C)C(=O)C1CCc2nnc(CNC(=O)c3ccc(Cl)cc3Cl)n21` (configuration not stated), the cytotoxicity at 10 µM was 7.61%.

Take `Cc1cc(CN(C)C(=O)c2ccc(Cl)c(N3CCCC3=O)c2)no1`: the cytotoxicity at 10 µM was -14.5%.

Turning to `O=C(c1cnccn1)N1CCC(Cc2cnc3[nH]ccc3c2)CC1`, the cytotoxicity at 10 µM was -18.6%.

For `N#CCCN(CC1CCOC1)S(=O)(=O)c1c(F)cccc1Cl` (configuration not stated), the cytotoxicity at 10 µM is -2.58%.

As to `Cc1n[nH]c(C)c1CNC(=O)N(Cc1ccccc1)CC(C)(C)O`, the cytotoxicity at 10 µM turned out to be 1.72%.

In the case of `COCC(=O)N1CCC(c2c(C(=O)N(C)C)sc3ncccc23)C1` (configuration not stated), the cytotoxicity at 10 µM was 1.55%.

Take `CC1(C)CNC(=O)c2nc(CCN3CCC(O)CC3)[nH]c2C1`: the cytotoxicity at 10 µM is -10.4%.

With `COC1(CNC(=O)c2ccoc2)CCSC1` (configuration not stated), the cytotoxicity at 10 µM was -10.8%.

With `Cc1ncc2c(n1)CN(CC(=O)NCCOc1ccccc1)CC2`, the cytotoxicity at 10 µM is -8.66%.

`Cc1ccc2c(c1)c(CNC(C)Cn1nc(C)cc1C)nn2C` (configuration not stated): the cytotoxicity at 10 µM is -10.5%.

On to `Oc1cc(CNCCCN2CCCC2)nc2ccc(F)cc12`, for which the cytotoxicity at 10 µM is -56%.

Regarding `COCc1cc(NCCCSc2nnc(C)s2)ncn1`, the cytotoxicity at 10 µM was determined as 11.6%.

With `CC(C(N)=O)N(C)Cc1ccccc1C(F)(F)F` (configuration not stated), the cytotoxicity at 10 µM was -5.54%.

For the molecule `COc1ccc(F)cc1-c1ccccc1CC1CNCCNC1=O` (configuration not stated), the cytotoxicity at 10 µM amounted to 3.48%.

`COc1ccc2cc(CN(C)C(C)c3nc(C(C)(C)C)no3)ccc2c1` (configuration not stated): the cytotoxicity at 10 µM is 1.44%.

For the molecule `CC(O)C(=O)N1CCC(c2nccn2Cc2cscn2)CC1` (configuration not stated), the cytotoxicity at 10 µM stood at 0.557%.

With `O=C(c1cnc2ccccc2c1)N1CCCC(O)(CN2CCCC2)C1` (configuration not stated), the cytotoxicity at 10 µM is 9.27%.

For `O=C(Cn1cc(Cl)cn1)Nc1ccc2c(c1)OCO2`, the cytotoxicity at 10 µM was 4.57%.

As for `COCC(=O)NCc1cc2n(n1)CCCN(Cc1ccccc1SC)C2`, the cytotoxicity at 10 µM was 2.04%.

The record behind these values is ChEMBL document CHEMBL4513216, “Probing the Open Global Health Chemical Diversity Library for Multistage-Active Starting Points for Next-Generation Antimalarials” (ACS Infect Dis, 2020).
